# Rows were chosen to be rich in hits. Some 3.1% of all compounds tested hit in one or more screens of this group.
# GPR7 antagonist: antagonists of human GPR7 (neuropeptides B/W receptor 1); 290,000 tested, 1.1% active; GPR7-expressing cells, fluorescence antagonist assay; inhibition, % at 4.4 µM; in the data active means inhibition above about 16%, passing the limit was not always enough;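 further: cells stimulated with the agonist NPW; 0% = agonist with vehicle and 100% = vehicle without agonist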
# OX1R antag-1: antagonists of human orexin 1 receptor (OX1R); O43613; OX1R-expressing cells, FRET antagonist read-out; inhibition, % at 6.6 µM; 330,000 tested, 1.8% active; in the data active means inhibition mostly above about 38%, no sharp cut-off; inactive means mostly below about 40%;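 further: 0% = agonist challenge alone and 100% = reference antagonist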
# OX1R antag-2: blocks the human orexin 1 receptor; inhibition, % at 5 µM; 330,000 tested, 0.43% active; CHO/OX1R cells, Fluo-8 calcium fluorescence, orexin A;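 active means inhibition above its plate's threshold, mean inhibition of all tested compounds on the plate plus 3 SD, cut at about 37% in these data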;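 further: 0% = orexin A challenge wells and 100% = SB-334867-A antagonist wells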
# GalR3 antagonist: human GalR3 antagonism. 360,000 tested, 0.44% active. AID 651719. HEK293 GalR3-CNG cAMP membrane potential fluorescence; galR3 body fused to GalR1 C-terminus. inhibition, % at 3 µM;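 active means inhibition above the screen-wide average plus 3 SD, cut at about 13% in these data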;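 further: forskolin and galanin both at EC90 stimulate the cells; cAMP rise reported by CNG channel membrane potential dye signal; 0% = forskolin plus galanin with DMSO and 100% = forskolin alone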
# Target sequence (O60755 1-299 limits assumed): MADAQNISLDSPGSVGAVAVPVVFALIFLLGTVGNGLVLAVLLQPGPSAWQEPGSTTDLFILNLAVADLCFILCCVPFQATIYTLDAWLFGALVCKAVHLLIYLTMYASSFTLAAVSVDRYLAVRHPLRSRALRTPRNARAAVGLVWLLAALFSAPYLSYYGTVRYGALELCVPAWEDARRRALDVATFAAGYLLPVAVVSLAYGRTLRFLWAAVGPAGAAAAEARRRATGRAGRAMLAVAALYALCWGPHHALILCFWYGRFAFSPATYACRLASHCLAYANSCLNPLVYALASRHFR
# CHO parental Ca: counter-screen for OX1R antagonists: effect in parental CHO cells; AID 463079; parental CHO-K1, ATP-induced calcium, Fluo-8 fluorescence; 330,000 tested, 0.63% active; inhibition, % at 5.6 µM;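 active means inhibition above that plate's mean sample inhibition plus 3 SD, cut at about 26% in these data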;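 further: 0% = ATP-challenged DMSO wells and 100% = DMSO wells without ATP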
#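 Test system: untransfected parental CHO cell line. Compound: one dose, 5.6 µM nominal. Detection: intracellular calcium via Fluo-8 no-wash fluorescent dye. Measure: % inhibition. Benchmarks: ATP-challenged DMSO wells low, unchallenged DMSO wells high.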
# GPR7 antag cf: confirmation of human GPR7 antagonists; shares compounds with GPR7 antagonist; GPR7-expressing cells, calcium fluorescence antagonist mode; inhibition, % at 4.4 µM; 2,400 tested, 52% active; in the data active means inhibition above about 24%;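 further: stimulated with the GPR7 agonist NPW; 0% = agonist plus vehicle and 100% = vehicle alone without agonist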
# MCHR1 antag: MCHR1 (human) antagonism in GPR7 counter-screen; shares compounds with GPR7 antagonist; MCHR1-expressing cells, fluorescence antagonist assay; inhibition, % at 4.4 µM; 2,400 tested, 62% active; in the data active means inhibition above about 22%;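 further: 0% = vehicle with agonist and 100% = vehicle without agonist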
# * = called active by the depositor; · = not tested or not shown.
SMILES,GPR7 antagonist,OX1R antag-1,OX1R antag-2,GalR3 antagonist,CHO parental Ca,GPR7 antag cf,MCHR1 antag
Cc1csc(NC(=O)CSc2nnc(Cc3cccn3C)n2CCc2ccccc2)n1,28*,16,-14,1,-25,16,16
CN1CCN(c2ccc(Cl)cc2NC(=O)c2cccc(S(=O)(=O)N(C)C)c2)CC1,24*,6,-30,-5,-19,16,13
Cc1ccc(/C(N)=N/OC(=O)c2cccc(Cn3cc(C(F)(F)F)ccc3=O)c2)cc1,21*,3,-27,-3,-10,-7,23*
O=C(OCc1ccccc1)C1=NNC2C(=O)N(c3ccccc3)C(=O)C12 (configuration not stated),23*,0,-2,-3,-5,-2,-6
CNC(=O)CCn1nc(-c2ccc(Cl)cc2)c2ccccc2c1=O,24*,34,-39,-5,-7,-13,-1
CC(NC(=O)Cn1c(NCCO)nc2ccccc21)C1CC2CCC1C2 (configuration not stated),33*,12,-12,-6,-19,27*,21
CC1(c2ccc(OC(F)F)cc2)NC(=O)N(CC(=O)Nc2ccc(Cl)cc2F)C1=O (configuration not stated),55*,11,18,-9,22,67*,64*
CCN(C(=O)COC(=O)c1cccnc1SC)C1CCS(=O)(=O)C1 (configuration not stated),-1,11,-31,-3,-2,·,·
CC(CNC(=O)c1ccc(C#N)cc1)NC(=O)c1ccc(C#N)cc1 (configuration not stated),9,·,·,-10,·,·,·
COc1ccccc1-c1oc2ccccc2c1-c1ccccc1OC,·,9,-30,-6,-21,·,·
CC(c1ccon1)N(C)C(=O)CCc1nnc(C2(c3ccc(Cl)cc3)CCC2)o1 (configuration not stated),25*,0,-23,-4,0,-6,4
COc1ccc(/C=C/c2ccc3cccc(O)c3n2)c(OC)c1OC,32*,-1,17,-12,21,20,62*
COc1ccc(OCc2nc(C#N)c(N3CCN(c4ccc(OC)cc4)CC3)o2)cc1,43*,·,·,-1,·,48*,50*
CC(=O)c1ccc(C(=O)Nc2ccc3c(c2)C(=O)NC3=O)cc1,22*,9,-8,2,4,-11,6
COc1cccc(OC)c1C(=O)Nc1cccc(S(=O)(=O)Nc2ccccc2Cl)c1,·,17,-2,-6,-20,·,·
CC(C)n1cc(NC(=O)c2cc(-c3ccccc3)on2)cn1,24*,11,-12,12,-5,14,30*
O=C(NC1CCCCC1)C(c1ccc(F)cc1)N(Cc1ccco1)C(=O)c1ccccn1 (configuration not stated),26*,15,-21,-7,-11,6,12
COC(=O)[C@@]12C[C@@H](CC(=O)NCc3cccc4ccccc34)C(=O)N(CCc3ccc(OC)c(OC)c3)C1=CCC(C)(C)C2,·,·,·,-5,·,·,·
Cc1cccc(NS(=O)(=O)c2ccc(C(=O)NCC(c3ccccc3)N(C)C)cc2)c1C (configuration not stated),33*,·,·,-4,·,47*,58*
COc1ccc(CN(C)Cc2cc(=O)oc3cc(C)c(C(C)C)cc23)cc1OC,2,29,-32,-9,-20,·,·
CCN1CCc2c(sc(NC(=O)Nc3ccc(Cl)c(Cl)c3)c2C(N)=O)C1,58*,24,99*,-2,94*,60*,81*
CCC(C)(C)n1nnnc1C(c1cc(OC)ccc1OC)N1CCN(Cc2ccccc2)CC1 (configuration not stated),27*,12,-46,-8,-31,31*,43*
CSc1nnc2c(n1)OC(c1ccccn1)N(C(C)=O)c1ccccc1-2 (configuration not stated),-11,19,-10,-3,-3,·,·
COc1ccc(S(=O)(=O)N2CCOCC2)cc1C(=O)Nc1ccc(N2CCCCCC2)cc1,·,·,·,-3,·,·,·
COc1ccc(CCN(C)C(=O)c2cc(-c3ccccc3)nc3ccccc23)cc1OC,-2,·,·,-2,·,·,·
SMILES,GPR7 antagonist,OX1R antag-1,OX1R antag-2,GalR3 antagonist,CHO parental Ca,GPR7 antag cf,MCHR1 antag
Oc1ccc(Br)cc1-c1cc(-c2ccccc2)n[nH]1,-16,24,-1,-6,-10,·,·
Cc1ccccc1Oc1ncnc2oc(-c3ccccc3)cc12,29*,22,-33,0,-33,31*,17
C=CCNC(=O)/C(C#N)=C/c1ccc(OS(=O)(=O)c2ccc(C)cc2)c(OC)c1,1,12,-9,-3,-5,·,·
C/C(CC(=O)Nc1ccc2c(c1)OCCO2)=N\NC(=O)c1ccc([N+](=O)[O-])cc1Cl,34*,64,8,-4,-4,-5,-1
NC(=O)c1cc(S(=O)(=O)N2CCCC2)ccc1OCCOc1ccccc1F,·,·,·,-6,·,·,·
CC(Oc1ccc(Cl)cc1)C(=O)NCC1CCCO1 (configuration not stated),-6,19,-5,2,-10,·,·
COCC(C)n1c(SCc2nc(N)nc(Nc3ccccc3C)n2)nc2ccccc2c1=O (configuration not stated),3,29,-25,-3,-25,·,·
O=C(Oc1ccc2c(c1)OCO2)c1ccc(F)cc1Cl,22*,8,-24,0,-16,18,13
Cc1ccc(S(=O)(=O)/C(C#N)=C/c2c(Oc3ccc(Cl)cc3)nc3c(C)cccn3c2=O)cc1,-8,12,-10,·,-10,·,·
CCOC(=O)CNS(=O)(=O)c1cc(-c2nnc(Nc3ccc4c(c3)OCO4)c3ccccc23)ccc1C,36*,24,71*,-5,57*,47*,78*
COc1ccc(C[C@H]2CN3C(=NC[C@@H]3Cc3ccccc3)N2CCNC(=O)CCC2CCCCC2)cc1,37*,9,-16,-7,-39,52*,39*
Cc1ccc2nc(C)c(CN3CCN(c4ccc([N+](=O)[O-])cc4Cl)CC3)n2c1,23*,22,0,4,34,52*,52*
CCSCCOC(=O)C1=C(C)N(C)C(=O)NC1c1cc(OC)ccc1OC (configuration not stated),23*,14,-10,-1,-13,-5,10
COC(=O)C1=C(C)N(Cc2cccc(C(F)(F)F)c2)C(=NCc2ccc(OC)cc2)NC1c1ccc(Cl)cc1 (configuration not stated),·,·,·,-5,·,·,·
O=C(Nc1ccc2c(c1)OCCO2)C(c1ccccc1)n1c(=O)c(-c2cc3ccccc3[nH]2)nc2ccccc21 (configuration not stated),·,·,·,-3,·,·,·
